Shown are actives, neighbours in structure and some others; about 2.2% of the full set was active somewhere.
GalR3 antag: blocks the human galanin receptor 3; O60755; HEK293 GalR3-CNG cAMP membrane potential fluorescence; galR3 body fused to GalR1 C-terminus; inhibition, % at 3 µM; 360,000 compounds, 0.44% hits;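 active means inhibition above the screen-wide average plus 3 SD, cut at about 13% in these data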;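 further: forskolin and galanin both at EC90 stimulate the cells; cAMP rise reported by CNG channel membrane potential dye signal; 0% = forskolin plus galanin with DMSO and 100% = forskolin alone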
Target sequence (O60755 1-299 limits assumed): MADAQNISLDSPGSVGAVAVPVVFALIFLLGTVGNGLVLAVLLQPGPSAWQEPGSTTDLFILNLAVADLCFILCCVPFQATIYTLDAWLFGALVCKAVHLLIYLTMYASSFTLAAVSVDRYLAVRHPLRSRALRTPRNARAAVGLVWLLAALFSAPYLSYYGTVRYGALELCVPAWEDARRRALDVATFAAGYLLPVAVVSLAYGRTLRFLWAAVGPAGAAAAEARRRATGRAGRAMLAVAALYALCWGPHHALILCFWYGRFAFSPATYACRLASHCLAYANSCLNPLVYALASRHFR
NR2E3 ag-1: agonists of human NR2E3 nuclear receptor; Q9Y5X4; CHO-S Gal4-NCOR/VP16-NR2E3 two-hybrid, luciferase; inhibition of corepressor binding, % at 3.98 µM; 360,000 compounds, 0.35% hits; AID 602229;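 active means inhibition above the mean of all tested compounds plus 3 SD, cut at about 70% in these data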;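 further: 0% = DMSO with NR2E3 transfected cells and 100% = cells lacking NR2E3 construct; higher means lower luciferase signal from less NR2E3 corepressor binding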
SMARCA2 act: activators of SMARCA2 function; MG213 cells, MMTV-luciferase reporter, dexamethasone, overnight; activation, % at 9.1 µM; 370,000 compounds, 1% hits; AID 652017; in the data active means activation above about 7.8%;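 further: 0% = vehicle wells and 100% = reference activator wells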
NR2F2 inh: NR2F2 (human) inhibition, primary screen; P24468; HEK293T NGFI-A luciferase reporter, luminescence; inhibition, % at 8.6 µM; 370,000 compounds, 0.7% hits; AID 686940;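 active means inhibition above a per-plate cutoff, mean inhibition of test wells between control levels plus 3 SD, cut at about 38% in these data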;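 further: cells cotransfected with COUP-TFII expression vector driving the NGFI-A reporter; 0% = median of COUP-TF2 test wells and 100% = reporter-only cells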
NR2E3 ag-2: NR2E3 (human) agonism; inhibition of corepressor binding, % at 4.78 µM; 320,000 compounds, 0.12% hits; GST-NR2E3/biotin-RetCOR TR-FRET, 1536-well;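 active means percent inhibition above the cutoff of mean plus 3 SD of all tested compounds, set per screening campaign, cut at about 20% in these data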;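 further: 0% = DMSO wells and 100% = biotin wells as full block of FRET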
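System: GST-NR2E3 and biotin-RetCOR proteins; probe or stimulus: 7 nM biotin-RetCOR; doses: compound at 4.8 µM, single dose; schedule: Compound–protein incubation for 5 h at 4 °C; detection: time-resolved FRET; read-out: percent inhibition; controls: biotin wells as high control, 0.6% DMSO wells as low control; format: 1536-well plates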
GalR3 conf: GalR3 (human) antagonism, confirmation | 1,600 compounds, 59% hits | inhibition, % at 3 µM | HEK293 GalR3 CNG cAMP biosensor, membrane potential fluorescence; galR3 fused to GalR1 carboxy tail; challenged with forskolin and galanin at EC90 | shares compounds with GalR3 antag | AID 652245;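 active means inhibition above the primary screen's cutoff, the mean inhibition of all screened compounds plus 3 SD, cut at about 13% in these data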;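 further: 0% = forskolin plus galanin and 100% = forskolin alone with DMSO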
HEK-CNG parental: parental cell agonism counter-screen for GalR3 antagonists. shares compounds with GalR3 antag. HEK293-CNG parental cells, cAMP membrane potential fluorescence; normalised: DMSO wells 0%, forskolin wells 100%. activation, % at 3 µM. 1,600 compounds, 10% hits. AID 652268; in the data active means activation above about 1.3%
An asterisk follows results filed as active; x = not tested or not shown.

SMILES	GalR3 antag	NR2E3 ag-1	SMARCA2 act	NR2F2 inh	NR2E3 ag-2	GalR3 conf	HEK-CNG parental
CC1CCN(CCCNC(=O)c2cn(C)c3ccc(S(=O)(=O)N4CCCC4)cc3c2=O)CC1	15*	-19	-2	-19	-2	8	0
C[C@H]1[C@@H](OC(=O)N2CCN(c3ccccc3)CC2)CC[C@@]23CCCN2C(=O)CCC[C@@H]13	x	x	x	-3	x	x	x
COC(=O)[C@]1(C#N)CC(=O)N(c2ccccc2)[C@@H]1c1ccccc1	x	x	0	6	x	x	x
Cc1ccccc1-c1nnnn1C1CCS(=O)(=O)C1 (centres undefined)	-4	-10	0	7	0	x	x
O=C(c1cc(Cl)ccc1F)N1CCCC(c2nc(-c3cccs3)no2)C1 (centres undefined)	x	x	-3	6	x	x	x
C=CCN(CC#CC1=CCCCC1)CC1CC1	x	x	-4	-25	x	x	x
COc1cccc(/C=C2\SC(=S)N(NC(=O)c3ccncc3)C2=O)c1	14*	-10	-3	-1	4	0	0
Cc1ccc(-n2c(SCC(=O)Nc3ccccc3-c3ccccc3)nnc2-c2cnccn2)cc1	x	x	-4	-2	x	x	x
O=C(c1cccs1)N1CCOCC1	13*	-4	1	2	1	7	0
COc1ccc(/C=C/C(Cc2cccc(C(C)=O)c2)c2ccc(C)cc2)cc1 (centres undefined)	x	x	-5	-8	x	x	x
COc1cc(NC(=O)c2nccnc2N)cc(C(=O)Nc2cccc(C(F)(F)F)c2)c1	-8	-14	-2	-1	3	x	x
O=[N+]([O-])c1cccc(-c2cc3cccc[n+]3cc2-c2cccc([N+](=O)[O-])c2)c1	-2	-6	0	-12	1	x	x
CCCCSCc1[nH]c(=O)[nH]c1C(=O)CCCCC(=O)OCC	-2	-11	-2	-10	-23	x	x
C=CCN1[C@H](C)COc2cc(N3CCSCC3)ccc2S1(=O)=O	x	x	0	18	x	x	x
CCOc1ccc(-c2ccc(SCC)nn2)cc1	x	-117	5	-25	-2	-5	0
COC(=O)[C@@]12CCCCC3=C1N(CCC3)C(=O)[C@H]2CC(=O)NCC1CCCCC1	x	x	-1	10	x	x	x
O=C(Nc1cccc(S(=O)(=O)N2CCOCC2)c1)c1cccc(S(=O)(=O)N2CCCC2)c1	-1	-3	-2	21	x	x	x
NC(=O)c1cn(-c2ccccc2)nc1-c1cc2ccccc2oc1=O	108*	16	-4	14	-1	95*	0
O=S(=O)(c1ccc(Cl)s1)N1CCC(c2cn3ccccc3n2)CC1	x	x	-4	-2	x	x	x
Cc1ccc(OCC(=O)Nc2cc(S(=O)(=O)N3CCCCC3)ccc2C)c([N+](=O)[O-])n1	13*	-15	2	21	-2	0	0
N#Cc1ccccc1N1CCN(S(=O)(=O)c2ccc3c(c2)CCC(=O)N3)CC1	x	x	0	10	x	x	x
O=C(c1ccc([N+](=O)[O-])s1)N1CCN(c2ccccc2)CC1	50*	21	-3	17	1	-5	0
COC(=O)[C@]12C[C@H](CC(=O)NCCc3ccccc3OC)C(=O)N(CCc3ccc(OC)c(OC)c3)C1=C[C@H](COCc1ccccc1)O[C@@H]2C	x	x	-2	19	x	x	x
Cn1ccc2ccc(-c3ccc4c(c3)[C@]3(CCC[C@@H](OCc5ccccc5)[C@@H]3NC(=O)CCc3ccccc3)C(=O)N4Cc3ccccc3)cc21	x	x	-4	-10	x	x	x
Cc1cc(C)n(C(=O)COc2ccc(Cl)cc2Cl)n1	14*	-15	1	-2	-2	16*	0
SMILES	GalR3 antag	NR2E3 ag-1	SMARCA2 act	NR2F2 inh	NR2E3 ag-2	GalR3 conf	HEK-CNG parental
CN(CCO)c1cc(Sc2nc3ccccc3s2)c2nonc2c1[N+](=O)[O-]	28*	33	-11	19	7	51*	1
COc1cc(C(Nc2ccc(S(=O)(=O)NCC3CCCO3)cc2)C(=O)NC(C)(C)C)cc(OC)c1OC (centres undefined)	16*	6	-5	-8	-1	10	0
COc1ccc(-c2cc(-c3nnc4sc(Cc5cccs5)nn34)[nH]n2)cc1	x	x	-4	6	x	x	x
c1ccc(-n2cnnc2SCc2cn3ccccc3n2)cc1	54*	-35	1	-3	-3	2	0
CC(=O)NC(Cc1c[nH]c2ccccc12)C(=O)OCC(=O)Nc1ccc2c(c1)OCO2 (centres undefined)	15*	-11	1	14	2	6	0
Cc1ccc(S(=O)(=O)N2CCCC(C(=O)N3CCCc4ccccc43)C2)cc1 (centres undefined)	-2	4	5	-5	0	x	x
COc1ccc(-c2ccc3c(n2)CCCN3S(=O)(=O)c2ccccc2)cc1	-8	x	-9	6	x	x	x
Nc1cnn(C2OC(CO)C(O)C2O)c(=O)n1 (centres undefined)	21*	-12	-5	5	2	4	0
CCC1CCCCN1C(=O)c1c(-c2ccccc2)noc1C (centres undefined)	-1	-30	2	19	4	x	x
N#Cc1cccc(NC(=O)O[C@@H]2CC[C@@]34CCCN3C(=O)CCC[C@H]4C2)c1	x	x	x	-3	x	x	x
CCn1c(SCC(=O)Nc2ccc(C(=O)OC)cc2)nnc1-c1cccc(Cl)c1	x	x	-5	10	x	x	x
COc1ccc(C(=O)O[C@@H]2CCC[C@@]3(C(=O)N(Cc4ccccc4)c4ccccc43)[C@H]2NC(=O)CCc2ccccc2)cc1OC	x	x	-7	9	x	x	x
N#C/C(=C(/O)COc1ccc(Cl)cc1)c1nc2ccccc2s1	14*	-44	-8	-3	-2	2	1.3*
CCCCNC(=O)OCCCN1CCC2(CCC(c3ccccc3)CC2)C1 (centres undefined)	x	x	-4	19	x	x	x
CC1CCCCN1CCCNC(=O)CN1C(=O)c2cccnc2Oc2ccc(Cl)cc21 (centres undefined)	14*	-15	-1	-8	-1	19*	0
CN1C(=CC=C2C=C(I)C(=O)C(I)=C2)C(C)(C)c2ccccc21	-2	-17	0	6	x	x	x
Cc1ccc(N2Cc3ccccc3OC(C)C2=O)cc1 (centres undefined)	-3	-4	4	7	4	x	x
Cc1ccc(-n2c(SCC(=O)Nc3ccccc3-c3ccccc3)nnc2-c2cccs2)cc1	x	x	5	-8	x	x	x
Cc1noc(C)c1Cn1nc(C(=O)O)c2ccccc2c1=O	19*	-7	1	2	2	27*	1
CC(C)(C)c1ccc(-n2ncc3c2CCCC3NC(=O)CCn2cncn2)cc1 (centres undefined)	-4	25	-3	-9	1	x	x
COc1ccc2[nH]c(O)c(N=NC(=N)N)c2c1	14*	-4	-5	-11	-11	3	0
CC(=O)c1ccc(S(=O)(=O)N2CCN(C(C)=O)CC2)cc1	16*	22	-4	13	1	1	0
